Experimental data from article PMC9161413 (ACS Omega, 2022).

Legend:
[1] = system: K562 cells; test: Cell internalization, cytofluorimetric assay, K562; type: cell-based, human; conditions: 24 h, 5 μM
How it was run: (§1)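 K562 cells (RPMI-1640, 5% FBS, 37 °C, 5% CO2) and MDA-MB-231 cells (DMEM with 4500 mg/L glucose, 10% FBS, 37 °C, 10% CO2) were treated 24 h at 5 μM. Flow cytometry detected the compound's intrinsic fluorescence (λexc 405 nm, λem 421 nm). Read-out was the percentage of cells above the untreated autofluorescence threshold; at least three independent experiments.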

[2] = system: MDA-MB-231 cells; test: Cell internalization, cytofluorimetric assay, MDA-MB-231; type: cell-based, human; conditions: 24 h, 5 μM
How it was run: as §1

[3] = system: ERK1/2 phosphorylation; test: ERK1/2 phosphorylation in L929 cells, western blot; type: cell-based, murine; conditions: 24 h, 5 μM
How it was run: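 Subconfluent L929 cells were exposed 24 h at 5 μM in serum-free medium. Cells were lysed in RIPA with PMSF, orthovanadate and protease inhibitors, and 40–60 μg protein was resolved on 4–12 Bis-Tris gels onto PVDF. Blots were probed overnight at 4 °C for phospho- and total ERK1/2 (vinculin loading control), with fluorescent secondaries and infrared imaging. Phospho-signal was normalised to total protein; three independent experiments; one-way ANOVA with Tukey test.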

[4] = system: N-Cadherin expression; test: N-cadherin expression in L929 cells, western blot; type: cell-based, murine; conditions: 24 h, 5 μM, compared to untreated cells
How it was run: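 L929 cells (subconfluent, serum-free medium) were treated 24 h at 5 μM. RIPA lysates containing phosphatase/protease inhibitors (40–60 μg protein) were separated on 4–12 Bis-Tris gels and blotted to PVDF. N-cadherin antibody was applied overnight at 4 °C, with vinculin as loading control and infrared fluorescence detection. Densitometry was normalised to total protein and expressed as percent of untreated cells; three independent experiments; ANOVA with Newman–Keuls test.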

[5] = system: L929 cells; test: Inhibition of cell proliferation, MTT assay; type: cell-based, murine; conditions: 24 h, 1–10 μM
[6] = system: VEGFR-1; conditions: read-out: IC50 VEGFR-1; cited from earlier work
[7] = system: VEGFR-3; conditions: read-out: IC50 VEGFR-3; cited from earlier work
[8] = system: FGFR-2; conditions: read-out: IC50 FGFR-2; cited from earlier work
[9] = system: FGFR-3; conditions: read-out: IC50 FGFR-3; cited from earlier work
[10] = system: PDGFR-α; conditions: read-out: IC50 PDGFR-α; cited from earlier work
[11] = system: PDGFR-β; conditions: read-out: IC50 PDGFR-β; cited from earlier work

Row | Molecule | internalization / cell fluorescence (in words) [1] | internalization / cell fluorescence (in words) [2] | inhibition of ERK1/2 phosphorylation (in words) [3] | inhibition of N-Cad expression (in words) [4] | antiproliferative / cytostatic effect (in words) [5] | IC50 [6] [nM] | IC50 [7] [nM] | IC50 [8] [nM] | IC50 [9] [nM] | IC50 [10] [nM] | IC50 [11] [nM]
1 | COC(=O)c1ccc2c(c1)NC(=O)/C2=C(\Nc1ccc(N(C)C(=O)CN2CCN(C)CC2)cc1)c1ccccc1 [nintedanib] | efficiently internalized | efficiently internalized | efficiently inhibits | almost by half | mild antiproliferative effect | 34 | 13 | 37 | […] | 59 | 65
2 | c(AmpLRGDL) [compound 6] | – | – | no inhibition | stronger inhibitory effect | mild antiproliferative effect | – | – | – | – | – | –
